Assay results gathered from unrelated publications.
Target: Inhibitor of nuclear factor kappa-B kinase subunit epsilon (IKBKE, Homo sapiens, UniProt Q14164)
One construct used (Q14164 1-716): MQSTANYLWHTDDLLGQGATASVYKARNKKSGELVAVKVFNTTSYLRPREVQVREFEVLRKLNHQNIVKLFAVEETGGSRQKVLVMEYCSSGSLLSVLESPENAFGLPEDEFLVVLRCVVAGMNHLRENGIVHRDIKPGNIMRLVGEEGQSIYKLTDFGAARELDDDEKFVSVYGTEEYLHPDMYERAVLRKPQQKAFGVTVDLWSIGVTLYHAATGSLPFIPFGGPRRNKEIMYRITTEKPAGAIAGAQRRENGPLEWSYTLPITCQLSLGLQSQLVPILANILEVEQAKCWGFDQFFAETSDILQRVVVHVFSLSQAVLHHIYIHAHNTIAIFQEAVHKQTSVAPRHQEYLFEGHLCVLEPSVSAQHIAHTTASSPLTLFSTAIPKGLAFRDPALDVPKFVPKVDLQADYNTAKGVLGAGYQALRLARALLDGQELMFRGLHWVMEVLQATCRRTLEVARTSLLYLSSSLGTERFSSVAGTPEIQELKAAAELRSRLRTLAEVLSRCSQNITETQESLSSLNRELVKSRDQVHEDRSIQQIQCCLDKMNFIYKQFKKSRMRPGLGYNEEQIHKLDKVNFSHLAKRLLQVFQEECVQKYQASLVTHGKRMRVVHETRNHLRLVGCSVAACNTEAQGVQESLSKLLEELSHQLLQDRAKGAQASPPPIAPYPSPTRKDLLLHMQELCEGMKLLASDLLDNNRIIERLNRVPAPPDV

C=CC(=O)N1CCC(C(=O)NCC(=O)N2CCN(c3nc(-c4cnc(N)nc4C(F)F)nc(N4CCOCC4)n3)CC2)CC1 — remaining binding (binding, competition with immobilised ligand; 1 µM): 71%
F[C@@H]1CCN(c2nccc(-c3cnn4ncccc34)n2)C1 — remaining binding (binding; 1 µM): 100%
Cc1cnc(Nc2ccc(C(=O)N3CCC(N4CCCC4)CC3)cc2)nc1-c1cc2ccccc2s1 — remaining binding (binding, competition with immobilised ligand; 1 µM): 18%
CNC(=O)[C@@H]1CC[C@@H](n2c(-c3ccc4cnccc4c3)nc3ccc(C(=O)NCc4cccc(C(N)=O)c4)cc32)C1 — remaining binding (binding, competition with immobilised ligand; 1 µM): 98%
C[C@H]1CCN(c2nccc(-c3cnn4ncccc34)n2)C1 — remaining binding (binding; 1 µM): 79%
CN(C)CC#Cc1ccc(OCCCc2sc(N3CCc4cccc(C(=O)Nc5nc6ccccc6s5)c4C3)nc2C(=O)O)c(F)c1 — remaining binding (cell-free assay, competition with immobilised ligand; 1 µM): 100%
CC1CCCN1c1nccc(-c2cnn3ncccc23)n1 (centres unmarked) — remaining binding (binding; 1 µM): 100%
CCCOc1ccc([C@@H]2[C@@H](C(=O)O)[C@H](c3ccc4c(c3)OCO4)CN2CC(=O)Nc2c(CC)cccc2CC)cc1 — remaining binding (cell-free assay, competition with immobilised ligand; 1 µM): 85%
CN(C)c1nccc(-c2cnc3ncccn23)n1 — remaining binding (binding; 1 µM): 100%
Nc1cnc(N2CCc3cc(S(=O)(=O)Nc4c(F)cc(Cl)cc4F)cc(N4CCCC4=O)c32)nc1 — remaining binding (cell-free assay, competition with immobilised ligand; 1 µM): 95%
O=C(NCCCN1CCOCC1)c1ccc(Nc2nccc(-c3cc4ccccc4s3)n2)cc1 — remaining binding (binding, competition with immobilised ligand; 1 µM): 96%
Cc1cc(C)c(-n2ccn3nc(-c4cccnc4)cc23)cc1NC(=O)c1cc(C#N)cc(S(F)(F)(F)(F)F)c1 — remaining binding (cell-free assay, competition with immobilised ligand; 0.1 µM): 59.9%
CN(C)c1nccc(-c2cnn3ncccc23)n1 — remaining binding (binding; 1 µM): 89%
COc1cnc(Nc2cccc(S(N)(=O)=O)c2)nc1N1CCN(c2ccccc2)C(=O)C1 — remaining binding (binding, competition with immobilised ligand; 1 µM): 50%
O=C(c1ccc(Nc2ncc(Cl)c(-c3cc4ccccc4s3)n2)cc1)N1CCC(N2CCCC2)CC1 — remaining binding (binding, competition with immobilised ligand; 1 µM): 21%
CCc1ccccc1C(=O)Nc1n[nH]c2c(C)c(F)c(C3C(C#N)=C(C)N(C)C(C)=C3C#N)cc12 — remaining binding (cell-free assay, competition with immobilised ligand; 1 µM): 68%
N[C@@H]1CCN(c2nccc(-c3cnn4ncccc34)n2)C1 — remaining binding (binding; 1 µM): 100%
C[C@@H](c1ccc(-n2cnc3c(N)ncnc32)cc1)N1CCc2nn(C)c(Cc3ccccc3)c2C1=O — remaining binding (binding, competition with immobilised ligand; 0.1 µM): 73%
CC(C)(O)c1cncc(-c2nc3ccc(F)cc3n2C2CC2)c1 — remaining binding (cell-free assay, competition with immobilised ligand; 1 µM): 100%
O=C(Nc1c[nH]nc1C(=O)NC1CCNCC1)c1cc(F)cc(F)c1 — remaining binding (binding, competition with immobilised ligand; 1 µM): 100%
